Assay outcomes as filed in PubChem.
FLuc stim CS = firefly luciferase counter-screen for stimulation assays; P08659; ATPlite luciferase biochemical, luminescence, 10 min; 0 = ATP-free wells, 1 = DMSO control; activation factor at 10 µM; 200,000 tested, under 10 active; AID 1027;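 active = luciferase activation factor, scaled between plate controls, of at least 2 with compound at 10 µM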
Target sequence (P08659 whole entry, looked up): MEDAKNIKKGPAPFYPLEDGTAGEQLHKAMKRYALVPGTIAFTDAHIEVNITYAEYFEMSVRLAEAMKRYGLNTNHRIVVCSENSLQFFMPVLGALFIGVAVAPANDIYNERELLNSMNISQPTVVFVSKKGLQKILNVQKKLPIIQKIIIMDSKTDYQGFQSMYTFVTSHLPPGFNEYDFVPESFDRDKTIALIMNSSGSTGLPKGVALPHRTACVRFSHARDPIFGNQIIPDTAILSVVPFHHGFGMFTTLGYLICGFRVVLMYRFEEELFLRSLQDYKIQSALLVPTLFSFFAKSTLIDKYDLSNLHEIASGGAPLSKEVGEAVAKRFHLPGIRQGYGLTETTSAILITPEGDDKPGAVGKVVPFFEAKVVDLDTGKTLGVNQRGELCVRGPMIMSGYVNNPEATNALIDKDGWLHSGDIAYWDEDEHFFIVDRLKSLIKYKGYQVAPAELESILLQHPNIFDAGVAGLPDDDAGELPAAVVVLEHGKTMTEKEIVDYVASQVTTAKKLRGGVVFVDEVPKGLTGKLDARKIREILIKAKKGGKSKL
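Assay system: Luciferase/luciferin detection reagent, cell-free biochemical luciferase assay / Read-out: luciferase activation / Benchmarks: No-ATP low control, compound-free enzyme-plus-ATP high control / Medium: PBS buffer for ATP / Detection: luminescence measurement of luciferase light output / Schedule: 10 min at ambient temperature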
FLuc inh counter = Photinus pyralis luciferase inhibition counter-screen. 200,000 compounds, 1.5% hits. AID 1006. ATPLite firefly luciferase biochemical luminescence, 10 min. inhibition, % at 10 µM;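 active = inhibition above about 50% when tested at 10 µM, limit read from the data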
C8 TRAIL sens = caspase-8 TRAIL sensitization; AID 624354; NB7+C8 cells + TRAIL, ATPlite viability luminescence; 360,000 compounds, 1% hits; inhibition (viability loss, TRAIL sensitization), % at 10 µM;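 active = compounds causing at least 50% loss of cell viability in the single-dose screen, relative to plate controls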
PPC-1+TRAIL kill = kills PPC-1 cancer cells in the presence of TRAIL | cell killing (% activity), % at 4 µM or 5 µM | 220,000 compounds, 0.41% hits | AID 1443 | PPC-1 cells + TRAIL, ATPLite viability luminescence;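 active = cell killing above 50% in the first pass at 4 µM, then a duplicate retest at 5 µM averaging 50% or more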;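 note: plate controls were cells with TRAIL plus DMSO for no effect and medium-only wells lacking cells for full effect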
Starred values were filed as active, the others as inactive; / = not tested or not shown. Sampled rows, rich in hits. Any-hit rate of the full collection: about 1.6%.

SMILES	FLuc stim CS	FLuc inh counter	C8 TRAIL sens	PPC-1+TRAIL kill
O=C(O)c1cc(-c2ccc3ccccc3n2)nc2ccccc12	/	/	78*	/
CCOC(=O)c1c(C)nc2c(c1-c1cc(OC)c(OC)c(OC)c1)C(=O)c1ccccc1-2	1	-5	66*	8
COc1cc(OC)cc(C(=O)O/N=C(\N)c2cccc(C)c2)c1	/	/	32	/
c1ccc(-c2nc3ccccc3[nH]2)nc1	0.5	46	18	23
O=C(c1ccoc1)N1CCN(c2cc(-c3ccccc3)nc3cc(-c4ccccc4)nn23)CC1	/	/	43	/
CCC(=O)Nc1ccc(NC(=O)c2ccccc2)nc1	0.4	62*	34	30
CC(=NC1CCCCC1)c1ccc(O)cc1O	/	/	0	/
COCCn1c(=O)[nH]c2cc(C(=O)Nc3cc(C)cc(C)c3)ccc2c1=O	/	/	12	/
Cc1ccc(/C=C/C(=O)N2CCc3ccccc32)o1	0.2	75*	17	0
Cc1cc(NCCCN2CCOCC2)n2ncc(-c3ccc(Cl)cc3)c2n1	1	-1	27	-19
COc1oc(C(=O)NC2CCCCC2)c(-c2ccc(Cl)cc2)c1S(=O)(=O)c1ccccc1	/	/	89*	/
CC(C)(C)CC(=O)Nc1cccc(-c2cn3cccnc3n2)c1	0.4	61*	25	22
O=C(Nc1nc2ccccc2s1)c1cnccn1	0.4	59*	34	37
O=c1oc2ccccc2cc1-c1nc2c(s1)CCCC2	0.3	67*	63*	24
O=C(CCl)N(c1ccc(Cl)cc1)c1c[nH]c2ccccc12	1	4	89*	34
CCC(=O)Nc1ccc(NC(=O)CSc2nnnn2-c2ccc(OC)cc2)cc1	/	/	-15	/
CCOc1c2ccoc2nc2c(OC)c(OC)ccc12	0.6	37	14	4
Cc1ccn2cc(C(=O)Nc3cccc(C(=O)NC4CC4)c3)nc2c1	/	/	54*	/
CCOc1ccc(CC(=O)N2CCN(c3ccc(N4CCOCC4)nn3)CC2)cc1OCC	1	4	5	7
CCNC(=S)N/N=C/c1cc(C)ccc1C	1	-1	1	-9
CCNc1nc(N)nc(-c2cc(Cl)ccc2O)n1	0.4	63*	47	42
O=C(CC(NCc1ccccn1)C(=O)O)Nc1ccccc1Cl (configuration not stated)	1	1	-5	13
CCOC(=O)c1c(C)nc2c(C)cccn12	1	-2	7	12
CS(=O)(=O)Nc1cccc(NC(=O)C2Cc3c(-c4cccc(F)c4)ccnc3O2)c1 (configuration not stated)	/	/	70*	/
CCOc1ccc(C(=O)NCC(=O)OCC(=O)Nc2ccc(C)c(S(=O)(=O)N(C)C)c2)cc1	0.4	65*	2	25
SMILES	FLuc stim CS	FLuc inh counter	C8 TRAIL sens	PPC-1+TRAIL kill
COc1ccc(/C=C/c2nc3sc4c(c3c(=O)o2)CCC4)cc1	/	/	5	/
Cc1ccc(N=Nc2ccc3ccccc3c2O)cc1	/	/	75*	/
O=C(CCCN1CCN(c2ccccc2)CC1)c1ccc(F)cc1	/	/	6	/
CCOC(=O)c1cc(NC(=O)N(CC)C2CCCCC2)c(C)nc1C	1	-3	1	24
COc1ccc(/C=C2/SC(=O)NC2=O)cc1	0.5	54*	19	14
COc1ccc(CC(=O)Nc2ccccc2N2CCOCC2)cc1OC	1	-1	-2	9
O=C(/C=C/c1ccnc2ccccc12)c1cccs1	0	96*	31	26
Cc1ccc(C)c(OCc2cc(C(=O)N(C)Cc3ccccn3)no2)c1	/	/	-7	/
C[n+]1c(/C=C/c2ccc(O)cc2)ccc2ccccc21	/	/	4	/
COc1ccccc1/C=C/C=N/n1c(-c2cc(-c3ccccc3)n[nH]2)n[nH]c1=S	/	/	58*	10
CC(C)(CNC(=O)c1cc([N+](=O)[O-])ccc1N1CCC(Cc2ccccc2)CC1)N1CCOCC1	/	/	0	/
O=C(O)c1cccc(CN2C(=O)SC(Nc3ccccc3)C2=O)c1 (configuration not stated)	1.1	-5	14	11
O=C1Nc2cc(C(=O)NCCN3CCCCCC3)ccc2S/C1=C/c1ccccc1F	/	/	52*	/
O=C(CN(c1cccc(C(F)(F)F)c1)S(=O)(=O)c1ccc(Cl)c([N+](=O)[O-])c1)NCc1ccc(F)cc1	1	-2	-8	63*
O=C1C(C=Nc2ccc(F)cc2)=C(O)c2ccccc21	0.2	77*	57*	22
O=C(COc1ccccc1Cl)Nc1ccc(N2CCCC2)cc1	/	/	0	/
CS(=O)(=O)c1ccc(C(=O)OCC(=O)N2CCN(CCC3CCCCC3)CC2)cc1[N+](=O)[O-]	/	/	89*	/
Cc1c(C(=O)Nc2cnccn2)oc2ccccc12	0.9	8	19	13
CCSc1nnc(NC(=O)c2nc(S(=O)(=O)Cc3ccc(F)cc3)ncc2Cl)s1	/	/	23	/
C/C(=N/NC(=O)c1ccc2c(c1)OCO2)c1cccc(NC(=O)C(C)(C)C)c1	0.5	53*	34	21
O=C(Nc1ccc2c(c1)OCO2)c1ccc(Cl)s1	0.4	61*	21	14
Cc1ccc(-c2nn3c(C)nnc3c3ccccc23)cc1S(=O)(=O)NCCN1CCOCC1	1.1	-10	2	7
Cc1ccc2sc(N(CCCN(C)C)C(=O)CCS(=O)(=O)c3ccccc3)nc2c1C	/	/	51*	/
N#Cc1nc(COc2ccc(F)cc2)oc1N1CCCC1	1.1	-8	8	-3
COc1ccc(-c2cc(-c3ccccc3)c(C#N)c(S(C)=O)n2)cc1 (configuration not stated)	1	-2	91*	40
SMILES	FLuc stim CS	FLuc inh counter	C8 TRAIL sens	PPC-1+TRAIL kill
CN1CCN(c2ccc(-c3cccc(NC(=O)COc4ccccc4)c3)nn2)CC1	/	/	64*	/
Cc1cc(=O)[nH]c2nnc(-c3ccc(Cl)cc3)n12	/	/	68*	/
COc1cccc(NC(=O)c2ccc3c(c2)OCO3)c1	/	/	53*	/
CC(C)c1cccc(-c2ccc3c(c2)S(=O)(=O)c2cccc(C(=O)NCc4ccccc4Cl)c2C3=O)c1	/	/	68*	/
C#CCOCCOCCOCCNc1nc(N2CCN(C(=O)CCCCCCCCCCNC(=O)[C@H](CCCCN)n3cc(C)nn3)CC2)nc(N2CCN(C(=O)CCCCCCCCCCNC(=O)[C@@H]([C@H](C)CC)n3cc(CCCCCN)nn3)CC2)n1	/	/	97*	/
O=C(Nc1ccc(-n2cnnn2)cc1)c1cn2ccccc2n1	/	/	34	24
